In ChEMBL document CHEMBL1134032, “Rational design, synthesis, and biological evaluation of rigid pyrrolidone analogues as potential inhibitors of prostate cancer cell growth” (Bioorg Med Chem Lett, 2001) one finds Ki data, which are given here for 3 compounds.

The target in experiment [1] is Protein kinase C delta type (Homo sapiens, UniProt Q05655). The experiment in a line: Inhibition of [3H]-phorbol 12,13-dibutyrate (PDBu) binding to human recombinant protein kinase C delta. The essentials: (§1)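 Competitive displacement of [3H]PDBu binding from recombinant human PKC isozymes (alpha, beta, gamma, delta, epsilon), each tested separately. Affinity is reported as Ki in nM.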
Sequence of Protein kinase C delta type (Q05655 whole entry): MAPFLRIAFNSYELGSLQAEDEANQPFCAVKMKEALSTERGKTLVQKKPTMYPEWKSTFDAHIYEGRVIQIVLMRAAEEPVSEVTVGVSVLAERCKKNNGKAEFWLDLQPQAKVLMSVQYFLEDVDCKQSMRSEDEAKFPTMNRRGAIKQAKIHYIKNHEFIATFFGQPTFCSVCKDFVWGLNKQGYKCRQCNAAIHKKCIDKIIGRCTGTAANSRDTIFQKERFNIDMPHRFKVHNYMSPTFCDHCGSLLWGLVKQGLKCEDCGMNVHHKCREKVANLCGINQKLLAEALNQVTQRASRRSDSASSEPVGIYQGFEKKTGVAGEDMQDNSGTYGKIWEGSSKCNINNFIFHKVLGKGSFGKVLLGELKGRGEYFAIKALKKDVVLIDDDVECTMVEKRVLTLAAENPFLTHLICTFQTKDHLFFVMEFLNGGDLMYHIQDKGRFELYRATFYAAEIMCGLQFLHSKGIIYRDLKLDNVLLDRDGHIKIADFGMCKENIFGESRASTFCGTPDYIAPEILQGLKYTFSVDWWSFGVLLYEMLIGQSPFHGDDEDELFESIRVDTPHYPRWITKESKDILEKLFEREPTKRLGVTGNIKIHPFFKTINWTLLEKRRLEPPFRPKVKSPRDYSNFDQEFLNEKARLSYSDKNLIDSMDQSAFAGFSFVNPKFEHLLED

Experiment [2] concerns the target Protein kinase C alpha type (Homo sapiens, UniProt P17252). Nature of the experiment: Inhibition of [3H]-phorbol 12,13-dibutyrate (PDBu) binding to human recombinant protein kinase C alpha. The essentials:
as §1

Experiment [3] addresses Protein kinase C beta type (Homo sapiens, UniProt P05771). The experiment in a line: Inhibition of [3H]-phorbol 12,13-dibutyrate (PDBu) binding to human recombinant protein kinase C beta. The essentials:
as §1

For experiment [4], the target named is T1, Protein kinase C epsilon type (Homo sapiens, UniProt Q02156).
T1 sequence (Q02156 whole entry): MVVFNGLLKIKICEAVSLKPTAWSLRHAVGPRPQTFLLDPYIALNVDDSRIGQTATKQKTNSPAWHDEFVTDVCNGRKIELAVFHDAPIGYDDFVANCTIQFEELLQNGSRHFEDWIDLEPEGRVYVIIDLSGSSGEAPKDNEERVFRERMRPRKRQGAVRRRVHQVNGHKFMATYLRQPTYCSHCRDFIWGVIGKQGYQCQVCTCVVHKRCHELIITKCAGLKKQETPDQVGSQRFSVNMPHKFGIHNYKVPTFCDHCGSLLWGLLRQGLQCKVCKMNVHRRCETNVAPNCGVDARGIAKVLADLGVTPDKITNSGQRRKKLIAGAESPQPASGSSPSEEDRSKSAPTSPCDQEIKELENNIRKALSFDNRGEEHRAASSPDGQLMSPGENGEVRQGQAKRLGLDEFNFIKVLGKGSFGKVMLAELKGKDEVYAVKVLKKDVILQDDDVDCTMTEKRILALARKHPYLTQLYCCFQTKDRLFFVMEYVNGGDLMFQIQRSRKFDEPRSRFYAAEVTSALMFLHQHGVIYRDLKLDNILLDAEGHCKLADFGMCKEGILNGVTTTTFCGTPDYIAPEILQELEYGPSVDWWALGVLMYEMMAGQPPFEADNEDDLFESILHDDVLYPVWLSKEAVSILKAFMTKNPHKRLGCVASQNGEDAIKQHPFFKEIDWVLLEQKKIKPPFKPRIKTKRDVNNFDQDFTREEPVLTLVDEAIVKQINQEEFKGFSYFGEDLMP
The experiment in a line: Inhibition of [3H]-phorbol 12,13-dibutyrate (PDBu) binding to human recombinant protein kinase C epsilon. In short, it runs like this: as §1

Experiment [5] has as its target Protein kinase C gamma type (Homo sapiens, UniProt P05129). Nature of the experiment: Inhibition of [3H]-phorbol 12,13-dibutyrate (PDBu) binding to human recombinant protein kinase C gamma. In short, it runs like this:
as §1

Each structure is given as a SMILES string.

A word on the Ki: it is the equilibrium dissociation constant of an inhibitor or competing ligand from its target.

Sequence of Protein kinase C beta type (P05771 whole entry): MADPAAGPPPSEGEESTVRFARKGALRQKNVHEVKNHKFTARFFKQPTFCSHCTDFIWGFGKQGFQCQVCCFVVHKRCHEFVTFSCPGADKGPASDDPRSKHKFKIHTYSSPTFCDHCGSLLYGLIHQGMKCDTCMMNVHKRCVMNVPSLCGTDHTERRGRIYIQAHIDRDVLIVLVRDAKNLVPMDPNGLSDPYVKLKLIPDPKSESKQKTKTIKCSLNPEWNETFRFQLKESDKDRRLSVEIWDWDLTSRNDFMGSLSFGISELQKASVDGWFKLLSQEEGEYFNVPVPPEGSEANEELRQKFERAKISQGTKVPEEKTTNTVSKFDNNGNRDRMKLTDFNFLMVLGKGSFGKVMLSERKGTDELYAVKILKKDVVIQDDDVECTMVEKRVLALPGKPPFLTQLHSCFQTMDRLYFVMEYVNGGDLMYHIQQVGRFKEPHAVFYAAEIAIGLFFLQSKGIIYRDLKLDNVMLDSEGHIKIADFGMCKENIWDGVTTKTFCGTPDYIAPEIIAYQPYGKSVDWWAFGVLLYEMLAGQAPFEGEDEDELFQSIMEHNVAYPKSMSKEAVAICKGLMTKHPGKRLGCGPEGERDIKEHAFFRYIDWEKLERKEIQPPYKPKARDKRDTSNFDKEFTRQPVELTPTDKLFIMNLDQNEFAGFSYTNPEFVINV

Regarding `CCCCCCCCC#Cc1ccc2c(c1)C[C@@H](CO)NC(=O)[C@H](C(C)C)N2C`, the Ki in experiment [1] amounted to 114 nM; in experiment [2] it was 23 nM; in experiment [3] it was 70 nM; in experiment [4], 40 nM; in experiment [5], 43 nM.

For the compound `CCCCCCCCC#Cc1ccc2c(c1)[C@](C)(C(C)C)[C@H]1C(=O)N[C@H](CO)[C@@H]21`, the Ki was found to be 1630 nM in experiment [1], 580 nM in experiment [2], 469 nM in experiment [4] and 279 nM in experiment [5].

In the case of `CCCCCCCCCCCCCC(=O)O[C@@H]1[C@@H](C)[C@@]2(O)[C@@H](C=C(CO)C[C@]3(O)C(=O)C(C)=C[C@@H]23)[C@@H]2C(C)(C)[C@]12OC(C)=O` [PHORBOL MYRISTATE ACETATE], the Ki in experiment [1] came to 0.8 nM; in experiment [3] it was 1.8 nM; in experiment [4], 0.45 nM; in experiment [5], 4.9 nM.
